# BindingDB's records for doi:10.1016/j.bmc.2010.11.059 (University of Eastern Finland, 2011)
# Key:
# Cannabinoid receptor 2 = Cannabinoid receptor 2 (Homo sapiens, UniProt P34972); experiment: Agonist activity at human recombinant cannabinoid CB2 receptor expressed in CHO cells by [35S]GTPgammaS binding assay
# Summary of the method: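 hCB2 [35S]GTPγS binding concentration–response curves, run only for ligands giving over 50% relative activity at 10 µM. logEC50 and Emax come from nonlinear regression fitted to a sigmoidal concentration–response equation. Emax is given as percent of the 10 nM HU-210 response. Mean SEM of at least three experiments in duplicate.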
# Cannabinoid receptor 1 = Cannabinoid receptor 1 (Rattus norvegicus, UniProt P20272); experiment: Antagonist activity at rat cannabinoid CB1 receptor in Wistar rat cerebellar membranes by [35S]GTPgammaS binding assay
# Cannabinoid receptor 1, sequence (P20272 whole entry): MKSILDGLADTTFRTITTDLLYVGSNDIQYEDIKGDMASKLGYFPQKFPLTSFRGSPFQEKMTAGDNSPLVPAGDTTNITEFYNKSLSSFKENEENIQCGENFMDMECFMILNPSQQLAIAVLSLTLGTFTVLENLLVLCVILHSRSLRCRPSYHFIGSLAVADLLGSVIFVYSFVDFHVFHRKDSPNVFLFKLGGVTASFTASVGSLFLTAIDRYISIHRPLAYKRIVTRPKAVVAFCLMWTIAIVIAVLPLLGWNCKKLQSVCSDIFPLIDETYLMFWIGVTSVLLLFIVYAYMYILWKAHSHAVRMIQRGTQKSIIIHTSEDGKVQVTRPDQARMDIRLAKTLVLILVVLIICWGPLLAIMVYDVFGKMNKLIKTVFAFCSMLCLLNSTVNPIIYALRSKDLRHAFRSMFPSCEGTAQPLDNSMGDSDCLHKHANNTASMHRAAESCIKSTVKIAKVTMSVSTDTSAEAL
# Summary of the method: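 Non-recombinant rat cerebellar membrane fractions, [35S]GTPγS binding. Compounds screened at a single concentration for their ability to antagonise the response to 10 nM HU-210 agonist.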
# Cannabinoid receptor 2, sequence (P34972 whole entry): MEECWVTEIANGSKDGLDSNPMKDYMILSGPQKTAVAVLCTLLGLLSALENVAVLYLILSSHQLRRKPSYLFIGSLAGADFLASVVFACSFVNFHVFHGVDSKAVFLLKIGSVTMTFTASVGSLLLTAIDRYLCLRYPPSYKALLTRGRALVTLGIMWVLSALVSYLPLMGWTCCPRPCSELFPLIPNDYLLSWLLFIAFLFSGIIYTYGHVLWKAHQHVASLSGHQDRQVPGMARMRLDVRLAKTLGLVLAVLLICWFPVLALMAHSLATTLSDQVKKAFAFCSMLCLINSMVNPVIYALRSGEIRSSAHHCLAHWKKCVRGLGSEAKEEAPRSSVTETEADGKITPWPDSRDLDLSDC
SMILES,EC50 (Cannabinoid receptor 2) [nM],EC50 (Cannabinoid receptor 1) [nM]
c1ccc(Sc2ccc3ccccc3n2)cc1 [2-Phenylsulfanyl-Quinoline],3980,
O=C(NC1CCCCC1)c1cnc(Nc2cccc(C(F)(F)F)c2)c2ccccc12,1990,
O=C(c1cnc(Nc2cccc(C(F)(F)F)c2)c2ccccc12)N1CCOCC1,15.8,9990
FC(F)(F)c1cccc(Nc2cnc3ccccc3n2)c1,3980,
COc1ccccc1Nc1ccc2ccccc2n1,5010,
O=C(NCC1CCCCC1)c1cnc(Nc2cccc(C(F)(F)F)c2)c2ccccc12,1580,
FC(F)(F)c1ccccc1Nc1ccc2ccccc2n1,6300,
Clc1ccccc1Nc1ccc2ccccc2n1,6300,
c1ccc2nc(NC3CCCCC3)ccc2c1,6300,

# The remaining compounds from weak to strong by EC50 (Cannabinoid receptor 2), led by results:
EC50 (Cannabinoid receptor 2) [nM],SMILES,EC50 (Cannabinoid receptor 1) [nM]
3160,FC(F)(F)c1cccc(Nc2ncc3ccccc3n2)c1,
3160,FC(F)(F)c1cccc(Nc2ccnc3ccccc23)c1,
2510,Clc1cccc(Nc2ccc3ccccc3n2)c1,
2510,COc1cccc(Nc2ccc3ccccc3n2)c1,
2510,FC(F)(F)c1cccc(Nc2ncnc3ccccc23)c1,
1990,Brc1cccc(Nc2ccc3ccccc3n2)c1,
1990,Clc1ccc(Nc2ccc3ccccc3n2)cc1 [N-(4-chlorophenyl)quinolin-2-amine],
1990,COc1ccc(Nc2ccc3ccccc3n2)cc1 [2-(4''-Methoxyanilino)Quinoline],
1580,FC(F)(F)c1cccc(Nc2nccc3ccccc23)c1,
1250,FC(F)(F)c1cccc(Nc2ccc3ccccc3n2)c1,
